One test relates to Plasmodium falciparum. Description: Antimalarial activity against Plasmodium falciparum NF 54 assessed as inhibition of maturation into schizont stage after 36 to 40 hrs. The class given is functional. An outline of the steps: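 Synchronous ring-stage NF-54 parasites (5% D-sorbitol synchronization) in RPMI-1640 with 25 mM HEPES, 1% D-glucose, 0.23% sodium bicarbonate and 10% heat-inactivated human serum. Start at 1% parasitemia, 3% hematocrit. Compounds tested in duplicate wells, 37 °C, candle jar, 36–40 h. Giemsa-stained smears read by microscopy. MIC is the lowest tested concentration blocking full maturation to schizonts. Chloroquine reference.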

In test [1] the test system is Plasmodium yoelii. Description: Antimalarial activity against chloroquine-resistant Plasmodium yoelii infected in Swiss mice (Mus musculus) assessed as suppression of parasitaemia at 50 mg/kg, intraperitoneal for 4 days relative to control. It counts as functional. An outline of the steps: (§1)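 Swiss mice were infected on day 0 with 1 × 10^6 RBC parasitized by P. yoelii N-67. Five mice per group were dosed once daily on days 0–3 with a Tween 80 aqueous suspension, given ip in 0.2 mL or orally in 0.1 mL. Parasitemia was read from thin Giemsa smears on day 4. Suppression was calculated from group means as [(C − T)/C] × 100 against untreated controls.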

Test [2] has as its system Plasmodium yoelii. Briefly: Antimalarial activity against chloroquine-resistant Plasmodium yoelii infected in Swiss mice (Mus musculus) assessed as suppression of parasitaemia at 25 mg/kg, intraperitoneal for 4 days relative to control. It counts as functional. The gist of the method: as §1
The subject of test [3] is Plasmodium yoelii. Briefly: Antimalarial activity against chloroquine-resistant Plasmodium yoelii infected in Swiss mice (Mus musculus) assessed as suppression of parasitaemia at 100 mg/kg, peroral for 4 days relative to control. The class given is functional. As to conditions: route oral. An outline of the steps:
as §1

Test [4] concerns Plasmodium yoelii. Description: Antimalarial activity against chloroquine-resistant Plasmodium yoelii infected in Swiss mice (Mus musculus) assessed as mice (Mus musculus) survival at 50 mg/kg, intraperitoneal for 4 days relative to control. It counts as functional, organism-based. The arrangement: dose 50 mg/kg. The gist of the method: (§2)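 Swiss mice were inoculated with 1 × 10^6 P. yoelii N-67 parasitized RBC on day 0. Groups of five were dosed once daily on days 0–3 with compound as an aqueous suspension with a few drops of Tween 80. Intraperitoneal doses were given in 0.2 mL and oral doses in 0.1 mL. The read-out was the number of mice alive on day 28.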

For test [5], the system named is Plasmodium yoelii. Description: Antimalarial activity against chloroquine-resistant Plasmodium yoelii infected in Swiss mice (Mus musculus) assessed as mice (Mus musculus) survival at 25 mg/kg, intraperitoneal for 4 days relative to control. The arrangement: dose 25 mg/kg. The class given is functional, organism-based. The gist of the method:
as §2

For test [6], the system named is Plasmodium yoelii. Briefly: Antimalarial activity against chloroquine-resistant Plasmodium yoelii infected in Swiss mice (Mus musculus) assessed as mice (Mus musculus) survival at 100 mg/kg, peroral for 4 days relative to control. It counts as functional, organism-based. The arrangement: dose 100 mg/kg. An outline of the steps: as §2

Values after ≈ are worked out from the molar mass of the structure shown. Active and inactive are the calls of the source. The rule behind the calls is not given here.

As a reminder, the MIC is the lowest concentration found to suppress growth. For the compound `Cc1ccc([N+](=O)[O-])c(N2CCN(CCCNc3ccnc4cc(Cl)ccc34)CC2)c1`, the MIC in the test on Plasmodium falciparum turned out to be 10 µg/mL (≈ 22.7 µM).

Consider `COc1ccc2nc3cc(Cl)ccc3c(Nc3ccc(Nc4ccnc5cc(Cl)ccc45)cc3)c2c1`, for which the minimal inhibitory concentration (MIC) with Plasmodium falciparum was found to be 0.5 µg/mL (≈ 0.978 µM).

With `O=[N+]([O-])c1ccccc1N1CCN(CCCNc2ccnc3cc(Cl)ccc23)CC1`, the MIC with Plasmodium falciparum came to 10 µg/mL (≈ 23.5 µM).

On to `Clc1ccc2c(NCCCN3CCN(c4ccccn4)CC3)ccnc2c1`, for which the MIC in the test on Plasmodium falciparum amounted to 0.125 µg/mL (≈ 0.327 µM). In addition, the Activity with Plasmodium yoelii [1], with Plasmodium yoelii [2] and in the test with Plasmodium yoelii [3] was 100% each time. In addition, the outcome in the test with Plasmodium yoelii [4], with Plasmodium yoelii [5] and in the test with Plasmodium yoelii [6] was Active.

As to `Cc1ccc([N+](=O)[O-])c(N2CCN(CCNc3ccnc4cc(Cl)ccc34)CC2)c1`, the minimal inhibitory concentration (MIC) in the test with Plasmodium falciparum stood at 10 µg/mL (≈ 23.5 µM).

In the case of `O=[N+]([O-])c1cccnc1N1CCN(CCCNc2ccnc3cc(Cl)ccc23)CC1`, the minimal inhibitory concentration (MIC) in the test on Plasmodium falciparum is 10 µg/mL (≈ 23.4 µM).

Turning to `O=[N+]([O-])c1cccnc1N1CCN(CCNc2ccnc3cc(Cl)ccc23)CC1`, the MIC with Plasmodium falciparum was 10 µg/mL (≈ 24.2 µM).

Turning to `Clc1ccc2c(NCCN3CCN(c4ccccn4)CC3)ccnc2c1`, the MIC in the test with Plasmodium falciparum turned out to be 10 µg/mL (≈ 27.2 µM).

On to `N#CC1(c2ccccc2)CCN(CCCNc2ccnc3cc(Cl)ccc23)CC1`, for which the minimum inhibitory concentration (MIC) with Plasmodium falciparum was determined as 2 µg/mL (≈ 4.94 µM).

With `Clc1ccc2c(NCCCN3CCc4ccccc4C3)ccnc2c1`, the MIC in the test with Plasmodium falciparum was determined as 0.031 µg/mL (≈ 0.0881 µM). For the same compound, in the test on Plasmodium yoelii [1], the Activity was found to be 100%. Also, the outcome with Plasmodium yoelii [4] was inactive.

Take `COc1ccc2nc3cc(Cl)ccc3c(NCCCN3CCN(c4ccnc5cc(Cl)ccc45)CC3)c2c1`: the MIC in the test on Plasmodium falciparum is 1 µg/mL (≈ 1.83 µM).

For the compound `N#CC1(c2ccccc2)CCN(CCNc2ccnc3cc(Cl)ccc23)CC1`, the MIC with Plasmodium falciparum amounted to 10 µg/mL (≈ 25.6 µM).

As for `O=[N+]([O-])c1ccccc1N1CCN(CCNc2ccnc3cc(Cl)ccc23)CC1`, the minimum inhibitory concentration (MIC) in the test with Plasmodium falciparum was 10 µg/mL (≈ 24.3 µM).

Take `CCN(CC)CCCC(C)Nc1ccnc2cc(Cl)ccc12` (configuration not stated) [CHLOROQUINE]: in the test on Plasmodium falciparum, the MIC was 0.125 µg/mL (≈ 0.391 µM).

Take `Clc1ccc2c(NCCN3CCc4ccccc4C3)ccnc2c1`: the MIC in the test with Plasmodium falciparum amounted to 2 µg/mL (≈ 5.92 µM).

With `COc1ccc2nc3cc(Cl)ccc3c(NCCN3CCN(c4ccnc5cc(Cl)ccc45)CC3)c2c1`, in the test with Plasmodium falciparum, the MIC is 1 µg/mL (≈ 1.88 µM).

Consider `COc1ccc2nc3cc(Cl)ccc3c(Nc3cccc(Nc4ccnc5cc(Cl)ccc45)c3)c2c1`, for which, in the test with Plasmodium falciparum, the MIC is 0.25 µg/mL (≈ 0.489 µM). In the test with Plasmodium yoelii [1], the Activity was determined as 100%. For the same compound, the result with Plasmodium yoelii [4] was inactive.

For the origin of these results see ChEMBL document CHEMBL1287672, “Synthesis of new 4-aminoquinolines and quinoline-acridine hybrids as antimalarial agents” (2010).
